Measured values as given in ChEMBL document CHEMBL1152819, “Evaluation of hexadecyloxypropyl-9-R-[2-(Phosphonomethoxy)propyl]- adenine, CMX157, as a potential treatment for human immunodeficiency virus type 1 and hepatitis B virus infections” (Antimicrob Agents Chemother, 2007).

How the values were obtained:
[1] = Cytotoxicity against human MT2 cells; format: cell-based
In short: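 MT-2 cells in RPMI 1640 with 10% FBS and 10 mM HEPES, exposed to threefold serial drug dilutions. CC50 calculated from cell counts and viability.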

Rattus norvegicus [2] = test: Tmax in Sprague-Dawley rat assessed as tenofovir level at 10 mg/kg, po administered daily for 7 days measured on day 1; format: ADME, organism-based; parameters: dose 10 mg/kg, route oral; conditions: in vivo, 168 h
In short: (§1)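 Oral once daily for 7 days, vehicle or 10, 30 or 100 mg/kg/day, Sprague-Dawley rats 8-12 weeks old, not fasted. Plasma sampled 0.5, 1, 2, 4, 12, 24 h after dosing on days 1 and 7 (1 rat/sex/time point). CMX157 and tenofovir measured by HPLC-MS/MS, LOQ 1 ng/ml (values below set to zero). Noncompartmental analysis; Cmax/Tmax by direct observation, AUC by linear-log trapezoidal rule.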

[3] = Selectivity index, ratio of CC50 for human MT2 cells to EC50 for HIV1 LAI; format: toxicity, cell-based; conditions: read-out: Ratio CC50/EC50
[4] = Cytotoxicity against human HepG2 cells by MTS assay; format: cell-based; conditions: human, HepG2 cells
In short: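 Exponentially growing HepG2 cells (parent hepatoma line); cytostatic effect measured by MTS method.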

Rattus norvegicus [5] = test: AUC (0 to infinity) in Sprague-Dawley rat assessed as tenofovir level at 100 mg/kg, po administered daily for 7 days measured on day 1; format: ADME, organism-based, Plasma; parameters: time infinity, dose 100 mg/kg, route oral; conditions: in vivo, 168 h; in short: as §1
Hepatitis B virus [6] = test: Antiviral activity against HBV in human HepAD38 cells assessed as intracellular viral DNA levels treated for 3 days measured on day 6 […] by RT-PCR; format: functional, organism-based
In short: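 HepAD38 cells seeded at 5 x 10^5/well, grown 2-3 days with 0.3 µg/ml tetracycline, then induced by PBS wash and tetracycline/G418-free medium with or without compound at 37°C, 5% CO2. Medium changed after 3 days. Intracellular HBV DNA measured on day 6 postinduction by TaqMan real-time PCR against a plasmid standard curve, given as % of mock.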

Rattus norvegicus [7] = test: Tmax in Sprague-Dawley rat assessed as tenofovir level at 30 mg/kg, po administered daily for 7 days measured on day 1; format: ADME, organism-based; parameters: dose 30 mg/kg, route oral; conditions: in vivo, 168 h; in short: as §1
Rattus norvegicus [8] = test: Elimination half life in Sprague-Dawley rat assessed as tenofovir level at 10 mg/kg, po administered daily for 7 days measured on day 1; format: ADME, organism-based; parameters: dose 10 mg/kg, route oral; conditions: in vivo, 168 h
In short: (§2)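 Sprague-Dawley rats (3/sex/group), about 8 to 12 weeks old and not fasted, got vehicle or 10, 30 or 100 mg/kg/day orally once daily for 7 days. Blood was drawn at 0.5, 1, 2, 4, 12 and 24 h after dosing on days 1 and 7 (1 rat/sex/time point). Plasma was deproteinized, then HPLC-MS/MS (LOQ 1 ng/ml, values below set to zero). Noncompartmental analysis, AUC by linear-log trapezoidal rule.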

Rattus norvegicus [9] = test: Elimination half life in Sprague-Dawley rat assessed as tenofovir level at 30 mg/kg, po administered daily for 7 days measured on day 1; format: ADME, organism-based; parameters: dose 30 mg/kg, route oral; conditions: in vivo, 168 h; in short: as §1
[10] = tested on: Human immunodeficiency virus 1; test: Antiviral activity against HIV1 clade B HT/92/599 isolate in human PBMC assessed as reduction in reverse transcriptase; format: functional, organism-based; conditions: Human immunodeficiency virus 1, clade B
In short: (§3)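 Fresh human PBMCs, seronegative for HIV and HBV, infected with HIV-1 clade B HT/92/599. Antiviral read-out by reverse transcriptase reduction; cytotoxicity by XTT staining. EC50, CC50 and CC50/EC50 taken from data plots, given as mean ± standard deviation of triplicate determinations.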

Rattus norvegicus [11] = test: AUC (0 to infinity) in Sprague-Dawley rat assessed as tenofovir level at 10 mg/kg, po administered daily for 7 days measured on day 1; format: ADME, organism-based, Plasma; parameters: time infinity, dose 10 mg/kg, route oral; conditions: in vivo, 168 h; in short: as §1
Rattus norvegicus [12] = test: Elimination half life in Sprague-Dawley rat assessed as tenofovir level at 100 mg/kg, po administered daily for 7 days measured on day 1; format: ADME, organism-based; parameters: dose 100 mg/kg, route oral; conditions: in vivo, 168 h; in short: as §1
[13] = Cytotoxicity against human PBMC by XTT assay; format: cell-based; in short: as §3
[14] = Selectivity index, ratio of CC50 for human PBMC to EC50 for HIV1 clade B HT/92/599 isolate; in short: as §3
Rattus norvegicus [15] = test: Tmax in Sprague-Dawley rat assessed as tenofovir level at 100 mg/kg, po administered daily for 7 days measured on day 7; format: ADME, organism-based; parameters: dose 100 mg/kg, route oral; conditions: in vivo, 168 h; in short: as §1
Rattus norvegicus [16] = test: Tmax in Sprague-Dawley rat assessed as tenofovir level at 30 mg/kg, po administered daily for 7 days measured on day 7; format: ADME, organism-based; parameters: dose 30 mg/kg, route oral; conditions: in vivo, 168 h; in short: as §1
Rattus norvegicus [17] = test: AUC (0 to infinity) in Sprague-Dawley rat assessed as tenofovir level at 10 mg/kg, po administered daily for 7 days measured on day 7; format: ADME, organism-based, Plasma; parameters: time infinity, dose 10 mg/kg, route oral; conditions: in vivo, 168 h; in short: as §1
[18] = Selectivity index, ratio of CC50 for human HepG2 cells to EC50 for HBV
Rattus norvegicus [19] = test: AUC (0 to infinity) in Sprague-Dawley rat assessed as tenofovir level at 30 mg/kg, po administered daily for 7 days measured on day 7; format: ADME, organism-based, Plasma; parameters: time infinity, dose 30 mg/kg, route oral; conditions: in vivo, 168 h; in short: as §1
Rattus norvegicus [20] = test: Elimination half life in Sprague-Dawley rat assessed as tenofovir level at 30 mg/kg, po administered daily for 7 days measured on day 7; format: ADME, organism-based; parameters: dose 30 mg/kg, route oral; conditions: in vivo, 168 h; in short: as §1
[21] = Cytotoxicity against human HepG2(2.2.15) cells after 24 hrs by neutral red uptake assay; format: cell-based; conditions: human, HepG2 2.2.15 cells
In short: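 Confluent 2.2.15 cells given nine daily treatments. Neutral red uptake read by absorbance of internalized dye 24 h after the last treatment, three cultures per concentration.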

Rattus norvegicus [22] = test: Elimination half life in Sprague-Dawley rat assessed as tenofovir level at 10 mg/kg, po administered daily for 7 days measured on day 7; format: ADME, organism-based; parameters: dose 10 mg/kg, route oral; conditions: in vivo, 168 h; in short: as §1
Hepatitis B virus [23] = test: Antiviral activity against HBV in human HepG2(2.2.15) cells assessed as viral DNA levels treated for 9 days measured after 24 hrs; format: functional, organism-based
In short: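 Confluent 2.2.15 cells in RPMI 1640 with 2% FBS, given nine consecutive daily doses with daily medium change (six cultures per concentration on two replicate plates). HBV DNA quantified by blot hybridization 24 h after the last treatment.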

Rattus norvegicus [24] = test: Tmax in Sprague-Dawley rat assessed as tenofovir level at 100 mg/kg, po administered daily for 7 days measured on day 1; format: ADME, organism-based; parameters: dose 100 mg/kg, route oral; conditions: in vivo, 168 h; in short: as §1
Rattus norvegicus [25] = test: AUC (0 to infinity) in Sprague-Dawley rat assessed as tenofovir level at 30 mg/kg, po administered daily for 7 days measured on day 1; format: ADME, organism-based, Plasma; parameters: time infinity, dose 30 mg/kg, route oral; conditions: in vivo, 168 h; in short: as §2
Rattus norvegicus [26] = test: Tmax in Sprague-Dawley rat assessed as tenofovir level at 10 mg/kg, po administered daily for 7 days measured on day 7; format: ADME, organism-based; parameters: dose 10 mg/kg, route oral; conditions: in vivo, 168 h; in short: as §1
Rattus norvegicus [27] = test: AUC (0 to infinity) in Sprague-Dawley rat assessed as tenofovir level at 100 mg/kg, po administered daily for 7 days measured on day 7; format: ADME, organism-based, Plasma; parameters: time infinity, dose 100 mg/kg, route oral; conditions: in vivo, 168 h; in short: as §1
Rattus norvegicus [28] = test: Elimination half life in Sprague-Dawley rat assessed as tenofovir level at 100 mg/kg, po administered daily for 7 days measured on day 7; format: ADME, organism-based; parameters: dose 100 mg/kg, route oral; conditions: in vivo, 168 h; in short: as §1
[29] = tested on: Human immunodeficiency virus 1; test: Antiviral activity against HIV1 LAI in human MT2 cells assessed as inhibition of p24 antigen production by ELISA; format: functional, organism-based; conditions: Human immunodeficiency virus 1, LAI
In short: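 MT-2 cells in RPMI 1640 with 10% FBS and 10 mM HEPES, infected with HIV-1 LAI at MOI 0.001 TCID50/cell. Incubated with threefold serial dilutions, three wells per dilution. EC50 taken as the concentration inhibiting p24 antigen production by 50%.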

[30] = Selectivity index, ratio of CC50 for human HepG2(2.2.15) cells to EC50 for HBV

SMILES: C[C@H](Cn1cnc2c(N)ncnc21)OCP(=O)(O)O [TENOFOVIR ANHYDROUS]
- CC50 [1]: > 100 µM
- Tmax (Rattus norvegicus [2]): 2 h
- selectivity ratio [3]: > 154
- CC50 [4]: > 100 µM
- AUC (Rattus norvegicus [5]): 3639.5 ng·h/mL
- EC50 (Hepatitis B virus [6]): 2250 nM
- Tmax (Rattus norvegicus [7]): 4 h
- beta t1/2 (Rattus norvegicus [8]): 10.9 h
- beta t1/2 (Rattus norvegicus [9]): 10.1 h
- EC50 [10]: 3.2 µM
- AUC (Rattus norvegicus [11]): 775.2 ng·h/mL
- beta t1/2 (Rattus norvegicus [12]): 7.2 h
- CC50 [13]: 1.27 mM
- Ratio CC50/EC50 [14]: 396
- Tmax (Rattus norvegicus [15]): 12 h
- Tmax (Rattus norvegicus [16]): 4 h
- AUC (Rattus norvegicus [17]): 1226.9 ng·h/mL
- Ratio CC50/EC50 [18]: >133
- AUC (Rattus norvegicus [19]): 2790.5 ng·h/mL
- beta t1/2 (Rattus norvegicus [20]): 7.6 h
- CC50 at 24 h [21]: > 300 µM
- beta t1/2 (Rattus norvegicus [22]): 9.2 h
- EC50 (Hepatitis B virus [23]): 7.2 µM
- Tmax (Rattus norvegicus [24]): 12 h
- AUC (Rattus norvegicus [25]): 1808.1 ng·h/mL
- Tmax (Rattus norvegicus [26]): 2.4 h
- AUC (Rattus norvegicus [27]): 7373.4 ng·h/mL
- beta t1/2 (Rattus norvegicus [28]): 9 h
- EC50 [29]: 650 nM
- Ratio CC50/EC50 [30]: >41.7
